ChEMBL document CHEMBL4373727, “Thienopyrimidinone Derivatives That Inhibit Bacterial tRNA (Guanine37-N1)-Methyltransferase (TrmD) by Restructuring the Active Site with a Tyrosine-Flipping Mechanism” (J Med Chem, 2019)
Active and inactive are the calls of the source. The rule behind the calls is not given here.

Key:
[1] = biological target: T1, tRNA (guanine-N(1)-)-methyltransferase (Pseudomonas aeruginosa (strain ATCC 15692 / DSM 22644 / CIP 104116 / JCM14847 / LMG 12228 / 1C / PRS 101 / PAO1)) (UniProt Q9HXQ1); assay: Binding affinity to Pseudomonas aeruginosa tRNA (guanine(37)-N1)-methyltransferase (Leu5 to Asp25 residues) expressed in Escherichia coli BL21 (DE3) Rosetta T1R cells assessed as thermal stabilization of protein by measuring change in melting temperature at 0.1 mM by SYPRO orange based thermal shift assay
T1 sequence (whole entry): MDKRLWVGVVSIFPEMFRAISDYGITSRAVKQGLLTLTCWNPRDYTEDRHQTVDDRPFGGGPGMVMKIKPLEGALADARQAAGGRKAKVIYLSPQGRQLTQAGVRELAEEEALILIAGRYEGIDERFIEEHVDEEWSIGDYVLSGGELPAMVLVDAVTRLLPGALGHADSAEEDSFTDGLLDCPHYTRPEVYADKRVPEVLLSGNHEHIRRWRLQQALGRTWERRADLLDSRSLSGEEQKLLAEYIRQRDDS
Outline: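 Thermal shift: 4 μM TrmD with 5× SYPRO Orange and ligand in 50 mM Tris-HCl pH 8, 150 mM NaCl, 1 mM MgCl2, 1 mM DTT, 0.05% Tween-20. Buffer-only control. Heated from 25 to 95 °C in a real-time PCR instrument, and Tm taken as the unfolding midpoint. Ligand levels: SAH 2 mM, inhibitors 0.1 mM.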

Enterococcus faecalis = assay: Antibacterial activity against Enterococcus faecalis ATCC 51299 at 100 uM incubated for 24 hrs; assay type: functional, organism-based
Outline: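 Single-concentration screen in brain heart infusion broth. Log-phase cells at ~5×10^5 cells/mL were grown with 100 μM compound for 24 h at 37 °C. Growth was read as OD600 and expressed as a percentage of untreated wells. DMSO and blank controls were included.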

[2] = tested on: Mycolicibacterium smegmatis; assay: Antibacterial activity against Mycolicibacterium smegmatis MC2 155 at 100 uM incubated for 24 hrs; assay type: functional, organism-based
Outline: (§1)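 Single-concentration growth screen: 100 μM test compound with log-phase bacteria at about 5×10^5 cells/mL. Incubation 24 h at 37 °C. Growth read by OD600 and given as percent of untreated control. MRSA was grown in cation-adjusted Mueller–Hinton broth. M. smegmatis was grown in complete Middlebrook 7H9. Ampicillin and kanamycin served as positive controls.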

Staphylococcus aureus = assay: Antibacterial activity against methicillin-resistant Staphylococcus aureus ATCC 43300 at 100 uM incubated for 24 hrs; assay type: functional, organism-based; outline: as §1
[3] = biological target: T1, tRNA (guanine-N(1)-)-methyltransferase (Pseudomonas aeruginosa (strain ATCC 15692 / DSM 22644 / CIP 104116 / JCM14847 / LMG 12228 / 1C / PRS 101 / PAO1)); assay: Binding affinity to Pseudomonas aeruginosa tRNA (guanine(37)-N1)-methyltransferase (Leu5 to Asp25 residues) expressed in Escherichia coli BL21 (DE3) Rosetta T1R cells assessed as dissociation rate constant by surface plasmon resonance assay
Outline: (§2)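 SPR at 25 °C. His-tagged TrmD (50 μg/mL) captured on an anti-His antibody surface (about 2200 RU), with a blank reference cell. Buffer: 50 mM Tris-HCl pH 8, 150 mM NaCl, 1 mM MgCl2, 1 mM DTT, 0.05% Tween-20. Analyte in 2-fold dilutions, injected lowest to highest at 30 μL/min, 30 s contact, 240 s dissociation. KD from steady-state affinity fit.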

[4] = biological target: T2, tRNA (guanine-N(1)-)-methyltransferase (Pseudomonas aeruginosa (strain ATCC 15692 / DSM 22644 / CIP 104116 / JCM14847 / LMG 12228 / 1C / PRS 101 / PAO1), UniProt Q9HXQ1); assay: (§3) Inhibition of Pseudomonas aeruginosa tRNA (guanine(37)-N1)-methyltransferase (Leu5 to Asp25 residues) expressed in Escherichia coli BL21 Rosetta (DE3) assessed as reduction in S-adenosyl-L-homocysteine production preincubated for 15 mins followed by 4.5 uM of tRNALeu(CAG) substrate and SAM addition and measured after 45 mins by MTase-Glo assay
T2 sequence (Q9HXQ1 whole entry): T1 sequence (whole entry)
Outline: (§4)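 tRNA competition: same MTase-Glo assay with 8 nM PaTrmD and 2 μM SAM, 15 min preincubation and 45 min reaction at 37 °C. tRNALeu(CAG) at 1.5, 4.5 or 15 μM. IC50 from dose–response curves, duplicate data points.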

[5] = biological target: T3, tRNA (guanine-N(1)-)-methyltransferase (Mycobacterium tuberculosis (strain ATCC 25618 / H37Rv)) (UniProt P9WFY7); assay: Binding affinity to full length Mycobacterium tuberculosis tRNA (guanine(37)-N1)-methyltransferase expressed in Escherichia coli BL21 (DE3) assessed as association rate constant by surface plasmon resonance assay; outline: as §2
T3 sequence (whole entry): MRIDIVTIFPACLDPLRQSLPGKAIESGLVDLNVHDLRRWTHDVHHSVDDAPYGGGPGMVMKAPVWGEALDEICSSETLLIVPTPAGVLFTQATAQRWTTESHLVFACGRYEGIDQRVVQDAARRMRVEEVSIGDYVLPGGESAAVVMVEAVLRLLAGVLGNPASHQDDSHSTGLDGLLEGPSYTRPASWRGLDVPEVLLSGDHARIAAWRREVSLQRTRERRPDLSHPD

[6] = biological target: T2, tRNA (guanine-N(1)-)-methyltransferase; assay: as §3, with “15” for “4.5”; outline: as §4
[7] = biological target: T2, tRNA (guanine-N(1)-)-methyltransferase; assay: Binding affinity to Pseudomonas aeruginosa tRNA (guanine(37)-N1)-methyltransferase (Leu5 to Asp25 residues) expressed in Escherichia coli BL21 (DE3) Rosetta T1R cells by surface plasmon resonance assay; outline: as §2
[8] = biological target: T4, tRNA (guanine-N(1)-)-methyltransferase (Staphylococcus aureus (strain NCTC 8325 / PS 47), UniProt Q2FZ43); assay: Binding affinity to full length Staphylococcus aureus tRNA (guanine(37)-N1)-methyltransferase expressed in Escherichia coli BL21 (DE3) by surface plasmon resonance assay; outline: as §2
T4 sequence (Q2FZ43 whole entry): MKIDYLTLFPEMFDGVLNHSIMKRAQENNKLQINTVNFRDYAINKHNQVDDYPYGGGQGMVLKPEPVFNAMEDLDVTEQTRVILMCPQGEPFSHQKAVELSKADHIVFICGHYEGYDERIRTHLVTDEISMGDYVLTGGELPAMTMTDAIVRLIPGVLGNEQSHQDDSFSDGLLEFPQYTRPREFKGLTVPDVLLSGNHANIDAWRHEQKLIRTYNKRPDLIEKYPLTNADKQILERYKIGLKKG

[9] = biological target: T3, tRNA (guanine-N(1)-)-methyltransferase (Mycobacterium tuberculosis (strain ATCC 25618 / H37Rv)); assay: Binding affinity to full length Mycobacterium tuberculosis tRNA (guanine(37)-N1)-methyltransferase expressed in Escherichia coli BL21 (DE3) assessed as dissociation rate constant by surface plasmon resonance assay; outline: as §2
[10] = tested on: Mycobacterium tuberculosis; assay: Antibacterial activity against Mycobacterium tuberculosis ATCC 27294 at 100 uM incubated for 7 days; assay type: functional, organism-based
[11] = biological target: T2, tRNA (guanine-N(1)-)-methyltransferase; assay: as §3, with “BL21 (DE3)” for “BL21”, “T1R cells” for “(DE3)”, “1.5” for “4.5”
Outline: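 MTase-Glo luminescence assay. 8 nM TrmD preincubated 15 min at ambient temperature with serially diluted inhibitor (0–500 μM) in 50 mM Tris-HCl pH 8.0, 80 mM NaCl, 1 mM MgCl2, 0.5 mM DTT, 0.01% Triton X-100. Reaction with 2 μM SAM and tRNALeu(CAG), 45 min at 37 °C. Detection 30 min in the dark, SAH read against a standard curve. IC50 by nonlinear regression. Two independent experiments in duplicate.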

| SMILES | ΔTm [1] | Activity (Enterococcus faecalis) | Activity [2] | Activity (Staphylococcus aureus) | Kdiss [3] | IC50 [4] | Ka [5] | IC50 [6] | Kd [7] | Kd [8] | Kdiss [9] | Activity [10] | IC50 [11] |
| --- | --- | --- | --- | --- | --- | --- | --- | --- | --- | --- | --- | --- | --- |
| CCCCCCCCNCc1ccc(CNC(=O)c2csc3nc[nH]c(=O)c23)cc1 | 12 °C | Active | Active | Active | 0.0218 s⁻¹ | 60 nM | 645000 M⁻¹ s⁻¹ | 260 nM | 1.6 nM | 3100 nM | 0.12 s⁻¹ | Active | 24 nM |
| NC1CCN(Cc2ccc(CNC(=O)c3csc4nc[nH]c(=O)c34)cc2)CC1 | 4 to 29 °C | inactive | inactive | inactive | 0.0117 s⁻¹ | 330 nM | 20100 M⁻¹ s⁻¹ | 840 nM | 91 nM | 27500 nM | 0.209 s⁻¹ | inactive | 180 nM |
